# In the EternaBench riboswitch data:
# How the values were obtained:
# MS2 coat protein [1] = test: apparent Kd, MS2 coat protein; higher = weaker binding; RNA-MaP array; tryptophan 2.4 mM where present
# Summary of the method: (§1)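 On Illumina sequencing-chip clusters, designs were transcribed by stalled E. coli RNA polymerase and titrated with SNAP-549-labelled MS2 coat protein (0.7 or 1.5 nM, doubling to 3 µM), without and then with constant ligand, in 100 mM Tris-HCl pH 7.5, 80 mM KCl, 4 mM MgCl2, BSA, DTT, yeast tRNA and Tween-20. Apparent Kd is the median of filtered per-cluster curve fits to green signal normalised to red-channel RNA signal and control-cluster median Fmax.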
# MS2 coat protein [2] = test: apparent Kd, MS2 coat protein; higher = weaker binding; RNA-MaP array; theophylline 2 mM where present
# Summary of the method: as §1
# [3] = designed as: OFF switch for tryptophan, no ligand
# [4] = ligand present: tryptophan, designed as: OFF switch for tryptophan
# [5] = designed as: ON switch for tryptophan, no ligand
# [6] = ligand present: tryptophan, designed as: ON switch for tryptophan
# [7] = designed as: ON switch for theophylline, no ligand
# [8] = ligand present: theophylline, designed as: ON switch for theophylline
# [9] = designed as: OFF switch for theophylline, no ligand
# [10] = ligand present: theophylline, designed as: OFF switch for theophylline
sequence,measurement,setting,value
CCUAUGCAGUCGGCCGCCACUGAAAACAGCCUCAAAAUAAAUAUAACAUGAGGAUCACCCAUGUACAGGACCGGGACUGUAUAGG,apparent Kd,MS2 coat protein [1]; [3],147 nM
same,apparent Kd,MS2 coat protein [1]; [4],79.6 nM
ACCUGCGUUUGUUUCUUUCUGACGCAGGUUCGAGGACCGGUACGGCCGCCACUCGGACAUGAGGAUCACCCAUGUUUGACAUGGG,apparent Kd,MS2 coat protein [1]; [3],57.3 nM
same,apparent Kd,MS2 coat protein [1]; [4],17.3 nM
UAAUGCAGGUCGGCCGCCACUACACACAUGAGGAUCACCCAUGUAGUUACUGGGUGAAGUGGCAGUAGGACCGGGACCUGCAUAC,apparent Kd,MS2 coat protein [1]; [5],372 nM
same,apparent Kd,MS2 coat protein [1]; [6],470 nM
GAUAUACGUGCGGCCGCCACUGAGUGGCGGGCGUGUCGAGUUACAUGAGGAUCACCCAUGUCACUCAGGACCGGGCACGGAAUUU,apparent Kd,MS2 coat protein [1]; [3],9.98 nM
same,apparent Kd,MS2 coat protein [1]; [4],11.4 nM
GCAUCCUAGUCGGCCGCCACUGGUAUGAACACCUUCACCCGUGUGCACAUGAGGAUCACCCAUGUUAGGACCGGGACUAGGAUGC,apparent Kd,MS2 coat protein [1]; [5],9.03 nM
same,apparent Kd,MS2 coat protein [1]; [6],9.3 nM
CGAAUAUAGACGGCCGCCACUCUACAAACAUGAGGAUCACCCAUGUUCACAUAGUGGAAACACAUGAGGACCGGGUCAUAGGCUU,apparent Kd,MS2 coat protein [1]; [5],22.6 nM
same,apparent Kd,MS2 coat protein [1]; [6],17.1 nM
UAAACUACACAUGAGGAUCACCCAUGUGGCCGAGGACCGGUACGGCCGCCACUCGUGUGUUAAUAAUAGAACUGCAAGGUUCUGU,apparent Kd,MS2 coat protein [1]; [5],183 nM
same,apparent Kd,MS2 coat protein [1]; [6],75.2 nM
AGAAUAUAGUCGGCCGCCACUCUACAUACAUGAGGAUCACCCAUGUUUACAUAGUGAAUAUACAUGAGGACCGGGACAUAGGCAU,apparent Kd,MS2 coat protein [1]; [5],21.8 nM
same,apparent Kd,MS2 coat protein [1]; [6],13.4 nM
AGCCACUCGAGUGAUCCUCACGAGUGGCUACGAGGACCGGUACGGCCGCCACUCGAAUUAACAUGAGGAUCACCCAUGUAAUCUC,apparent Kd,MS2 coat protein [1]; [5],102 nM
same,apparent Kd,MS2 coat protein [1]; [6],45.9 nM
AAUACCGGAUCGGCCGCCACUGGUUGGCCCUGUGUACAUGAGGAUCACCCAUGUCCAUCCCAGACCAGGACCGGGAUCUUUGUGU,apparent Kd,MS2 coat protein [1]; [5],15.8 nM
same,apparent Kd,MS2 coat protein [1]; [6],10.4 nM
GGGUGGUAGGCGGCCGCCACUGAUUUUCAUUCCUGGAUGACAUGAGGAUCACCCAUGUUUACGGGCAGGACCGGGCCUGCUGUGG,apparent Kd,MS2 coat protein [1]; [5],57.3 nM
same,apparent Kd,MS2 coat protein [1]; [6],46.5 nM
UAAUAAGUACCGGUCCUCAGAUCCUCAUGACGAGGACCGGUACGGCCGCCACUCGAAACAUGAGGAUCACCCAUGUAAUAAUAAC,apparent Kd,MS2 coat protein [1]; [3],27.4 nM
same,apparent Kd,MS2 coat protein [1]; [4],19.4 nM
CGCACAUGAGGAUCACCCAUGUGAGGGCGUCGAGGACCGGUACGGCCGCCACUCGCAGGACAUGAGGAUCACCCAUGUGCCGCCG,apparent Kd,MS2 coat protein [1]; [5],116 nM
same,apparent Kd,MS2 coat protein [1]; [6],57.2 nM
UAACAUGAGGAUCACCCAUGUUUAGAAGAACGAGGACCGGUACGGCCGCCACUCGAAAAGUGGAAGAAAAGAGGGAUAGAAUGAU,apparent Kd,MS2 coat protein [1]; [5],12.2 nM
same,apparent Kd,MS2 coat protein [1]; [6],12.6 nM
UCGUUGAAGUCGGCCGCCACUGAACUCAUGUUCAACAUGAGGAUCACCCAUGUACCUUAUUUUAACAGGACCGGGACUUUGACGA,apparent Kd,MS2 coat protein [1]; [3],167 nM
same,apparent Kd,MS2 coat protein [1]; [4],156 nM
CCUCAAUAGACGGCCGCCACUGAAACAUGAGGAUACAUGAGGAUCACCCAUGUGGGUGUGUUACGCAGGACCGGGUCAAGACCCG,apparent Kd,MS2 coat protein [1]; [5],207 nM
same,apparent Kd,MS2 coat protein [1]; [6],336 nM
AGCCACUCGAACAUGGGUGACGAGUGGCAACGAGGACCGGUACGGCCGCCACUCGAAUAAACAUGAGGAUCACCCAUGUACAAAU,apparent Kd,MS2 coat protein [1]; [5],292 nM
same,apparent Kd,MS2 coat protein [1]; [6],214 nM
CGCGCGACAUGAGGAUCACCCAUGUUCCCUCGAGGACCGGUACGGCCGCCACUCGAGGACAUGAGCAUCAGCCAUGUACCGGUCA,apparent Kd,MS2 coat protein [1]; [5],51.6 nM
same,apparent Kd,MS2 coat protein [1]; [6],131 nM
UUAAUUAUUGAAUCGUAUUGGUAUUAAGAACGAGGACCGGUACGGCCGCCACUCGUGAUAUACAUGAGGAUCACCCAUGUUAGCA,apparent Kd,MS2 coat protein [1]; [5],14.8 nM
same,apparent Kd,MS2 coat protein [1]; [6],14 nM
GCUGCAGCUACGGCCGCCACUGUUACGUGAGACAUGAGGAUCACCCAUGUUGAUGUUUUACGGUAUAGGACCGGGUAGUUGUAGU,apparent Kd,MS2 coat protein [1]; [3],9.7 nM
same,apparent Kd,MS2 coat protein [1]; [4],13.4 nM
AGCACUGUGACGGCCGCCACUACAUAACAUGGGUGGUCAGGUUCAUUACAUGAGGAUCACCCAUGUAGGACCGGGUCUCAGUGCA,apparent Kd,MS2 coat protein [1]; [3],10.1 nM
same,apparent Kd,MS2 coat protein [1]; [4],8.35 nM
GUUAUUAGAAAACUAAUAACAGUGGGUGAACGAGGACCGGUACGGCCGCCACUCGGACAUGAGGAUCACCCAUGUCCAUGUGAAA,apparent Kd,MS2 coat protein [1]; [3],15.4 nM
same,apparent Kd,MS2 coat protein [1]; [4],32.7 nM
CCUAUGCAGUCGGCCGCCACUGAACAUGAGGAUCACCCAUGUAAUUAAAAUUAAGGUCCUAAAAUCAGGACCGGGACUGUAUAGG,apparent Kd,MS2 coat protein [1]; [3],38.5 nM
same,apparent Kd,MS2 coat protein [1]; [4],237 nM
GGUAGCAGGACUGAUACCAGUCCAGCGAAUCAUACGACGCAACAUGAGGAUCACCCAUGUGACCCUUGGCAGCAGACUGCUACCG,apparent Kd,MS2 coat protein [2]; [7],24.7 nM
same,apparent Kd,MS2 coat protein [2]; [8],14.5 nM
AGUAAUCUAAGAGAUACCAGACGGUAUAUAACAUGAGGAUCACCCAUGUUUUGGGUGUACGUCCCUUGGCAGCUCAAAAUGAUAA,apparent Kd,MS2 coat protein [2]; [7],230 nM
same,apparent Kd,MS2 coat protein [2]; [8],115 nM
AAUCUGUCGGGUGAUACCAGCCUCGGCGCAUCUCGCACCGAACAUGAGGAUCACCCAUGUGGCCCUUGGCAGCACAUGACAAAUC,apparent Kd,MS2 coat protein [2]; [7],371 nM
same,apparent Kd,MS2 coat protein [2]; [8],82.2 nM
UAUAACAUGAGGAUCACCCAUGUAAGUGAUACCAGAUAAAUAAUAGUCCCUUGGCAGCAUAUUGGGAAAAUGUAUAAUAUAUAUU,apparent Kd,MS2 coat protein [2]; [7],57.8 nM
same,apparent Kd,MS2 coat protein [2]; [8],57.4 nM
AUAAGUAAUGUUUCGUGUAUUAUUACAGAUACCAGACUAUACGUUGUCCCUUGGCAGCUGGAUUACAUGAGGAUCACCCAUGUUG,apparent Kd,MS2 coat protein [2]; [9],15.8 nM
same,apparent Kd,MS2 coat protein [2]; [10],27.5 nM
AGCCUAUUACAUGAGGAUCACCCAUGUGAUACCAGUCAGGAAACUGACCCUUGGCAGCGCAUGAGGAUCACCCAUGCGCUAGGCA,apparent Kd,MS2 coat protein [2]; [9],10.1 nM
same,apparent Kd,MS2 coat protein [2]; [10],10.2 nM
ACUUUGUCGGGUGAUACCAGCCUCGGCACAUCUCGUGCCGAACAUGAGGAUCACCCAUGUGGCCCUUGGCAGCACAUGACAACUC,apparent Kd,MS2 coat protein [2]; [7],375 nM
same,apparent Kd,MS2 coat protein [2]; [8],67 nM
AGUGUAUCCAUCGAUACCAGCCACAACGUAACAUACACAUGAGGAUCACCCAUGUUGUGUGGCCCUUGGCAGCGGUGCCUGUGUA,apparent Kd,MS2 coat protein [2]; [7],14.3 nM
same,apparent Kd,MS2 coat protein [2]; [8],12.2 nM
AGAACAAAACUAAAUAAACAACUGGGUGAUACCAGCACAUGUGCGUGCCCUUGGCAGCAUCCGGCCACAUGAGGAUCACCCAUGU,apparent Kd,MS2 coat protein [2]; [7],74 nM
same,apparent Kd,MS2 coat protein [2]; [8],155 nM
AUUAUCAUGGUCAUUUAUAUUUCGUCAGAUACCAGACUAGAUAUAGUCCCUUGGCAGCUGUUACAUGAGGAUCACCCAUGUUAUU,apparent Kd,MS2 coat protein [2]; [9],124 nM
same,apparent Kd,MS2 coat protein [2]; [10],46.6 nM
AAUAACAUGAGGAUCACCCAUGUAAAAGAUACCAGGGUGAUGAUCCUCCCUUGGCAGCUUACAGCUGAUCAAUAAGAUCGGCUGA,apparent Kd,MS2 coat protein [2]; [8],257 nM
AGCCCUGUACUAGAUACCAGCUACAUGAGGAUCACCCAUGUGCGUCAAGACUGACUGUGUAGCCCUUGGCAGCUACUCGCAUGUA,apparent Kd,MS2 coat protein [2]; [9],15.7 nM
same,apparent Kd,MS2 coat protein [2]; [10],25.5 nM
